# Only some compounds are listed: those with a hit (about 1.4% of all), similar ones and a draw of the others.
# Tb MetRS inh – T. brucei MetRS inhibitors, primary screen, biochemical, luminescence; purified T. brucei MetRS, ATP depletion, Kinase-Glo luminescence; inhibition, % at 11.9 µM; actives 0.4% (n = 360,000); AID 624268, 2012;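 active = inhibition above a per-plate cutoff of the control wells' mean inhibition plus 3 SD, cut at about 5.5% in these data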
#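 assay system = parasite MetRS enzyme | timing = 15 min preincubation, 2 h reaction, all 25 °C | evaluation = percent inhibition relative to median high and low control wells | medium = HEPES buffer containing pyrophosphatase, BSA, spermine, DTT | compound = single dose, 11.9 µM final nominal, 0.9% final DMSO | detection = Kinase-Glo luminescence, ATP depletion format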
# PvdQ acylase – P. aeruginosa PvdQ acylase inhibitors, primary screen, biochemical, fluorescence, plate reader and imaging, single point; PvdQ acylase [Pseudomonas aeruginosa LESB58]; purified PvdQ acylase; inhibition, % at 10 µM; actives 0.063% (n = 340,000); in the data active = inhibition above about 30%, passing the limit was not always enough
# Dyrk1A ADPGlo – rat Dyrk1A kinase inhibitors, primary screen, biochemical, single point, plate reader; actives 0.43% (n = 310,000); inhibition, % at 12.5 µM; ADP-Glo luminescence, NFATc1 peptide; in the data active = inhibition above about 50%
# CAL PDZ FP-1 – untagged CAL PDZ binding inhibitors, primary screen, biochemical, fluorescence polarization, HTS; purified CAL PDZ, TMR-peptide fluorescence polarization, 1 h; inhibition, % at 24.9 µM; AID 602252, 2012; actives 0.92% (n = 300,000);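 active = mean inhibition of at least 30% with at least half of replicates also reaching 30%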
# CDK5 p35 inh – inhibitors of human CDK5/p35 kinase, primary screen, biochemical, single concentration. Cyclin-dependent kinase 5 (Homo sapiens) + Cyclin-dependent kinase 5 activator 1 (Homo …. Recombinant CDK5/p35, ADP-Glo luminescence, 60 min. inhibition, % at 10 µM. actives 0.01% (n = 330,000). AID 488839, 2010;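 active = highest replicate inhibition of at least 50% and at least 75% of replicates reaching 50%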
# Target sequence (Q00535 whole entry, looked up): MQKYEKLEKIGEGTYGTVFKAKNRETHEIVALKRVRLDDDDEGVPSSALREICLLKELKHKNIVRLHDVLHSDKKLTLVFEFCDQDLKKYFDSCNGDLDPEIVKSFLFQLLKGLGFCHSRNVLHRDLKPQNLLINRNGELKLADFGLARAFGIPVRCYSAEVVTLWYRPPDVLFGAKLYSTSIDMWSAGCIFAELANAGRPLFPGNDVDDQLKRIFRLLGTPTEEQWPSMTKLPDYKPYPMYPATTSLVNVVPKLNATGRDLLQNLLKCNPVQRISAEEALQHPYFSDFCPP
# Target sequence (Q15078 whole entry, looked up): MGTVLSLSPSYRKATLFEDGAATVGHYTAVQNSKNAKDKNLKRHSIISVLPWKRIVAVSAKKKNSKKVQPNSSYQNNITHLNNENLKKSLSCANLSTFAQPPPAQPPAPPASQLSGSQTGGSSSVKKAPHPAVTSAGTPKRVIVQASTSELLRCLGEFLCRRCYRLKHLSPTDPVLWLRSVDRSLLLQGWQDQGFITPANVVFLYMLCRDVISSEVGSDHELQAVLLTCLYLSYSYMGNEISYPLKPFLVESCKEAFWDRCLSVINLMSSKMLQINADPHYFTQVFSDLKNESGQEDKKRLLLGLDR
# CAL PDZ FP-2 – CAL PDZ peptide-binding inhibitors, primary screen, biochemical, fluorescence polarization, Cer-tagged CAL PDZ, HTS. Golgi-associated PDZ and coiled-coil motif-containing protein (Homo sapiens), Q9HD26. purified CAL PDZ, TMR-peptide fluorescence polarization, 1 h. inhibition, % at 20 µM. actives 0.02% (n = 330,000). AID 504414, 2011;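 active = highest replicate inhibition of at least 40%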
#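 Material – purified CerCALP PDZ construct · Detection – FP readout, S and P plane fluorescence · Measure – percent inhibition from loss of millipolarization · Controls – unlabelled peptide for full inhibition, DMSO wells as neutral · Probe or stimulus – TMR-labelled reporter peptide T*-PRC34 bound in PDZ groove · Times – 1 h at RT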
# Tb MetRS conf – T. brucei MetRS inhibitors, confirmation, biochemical, luminescence | T. brucei MetRS enzyme, luminescence (ATP depletion) | AID 624412, 2012 | actives 93% (n = 1,400) | inhibition, % at 11.9 µM | shares compounds with Tb MetRS inh; in the data active = inhibition above about 7%
# Jurkat cytotox – Jurkat T cell cytotoxicity, cytotoxicity control for T. brucei MetRS inhibitor project, luminescence, high throughput; shares compounds with Tb MetRS inh; Jurkat cells viability, ATP luminescence; inhibition, % at 8.3 µM; actives 12% (n = 1,400); AID 624413, 2012; in the data active = inhibition above about 15%
# TbMetRS FP orth – T. brucei MetRS inhibitors, orthogonal assay for T. brucei MetRS inhibitor project, biochemical, fluorescence polarization; shares compounds with Tb MetRS inh; purified T. brucei MetRS; inhibition, % at 11.9 µM; actives 44% (n = 1,400); AID 651607, 2012; in the data active = inhibition above about 17%
# Hits are given with their value; – = inactive; · = no result given; ! = repeats disagree.
SMILES,Tb MetRS inh,PvdQ acylase,Dyrk1A ADPGlo,CAL PDZ FP-1,CDK5 p35 inh,CAL PDZ FP-2,Tb MetRS conf,Jurkat cytotox,TbMetRS FP orth
O=C(C/C=N\OCc1ccc([N+](=O)[O-])cc1)Nc1ccc(Cl)cc1,74,–,–,–,–,–,101,–,80
O=C(c1cccs1)N1C[C@@H](O)[C@H](n2cc(-c3ccc(F)cc3)nn2)C[C@@H]1c1ccccc1,–,·,·,·,·,·,·,·,·
C#CCN1CCc2onc(-c3ccc(Br)cc3)c2C1=O,–,·,·,·,·,·,·,·,·
Cc1nc(NCCC(C)C)c2nnn(Cc3ccccc3)c2n1,7.3,–,–,–,–,–,–,–,–
CC(CC(c1ccccc1)N1CCc2ccccc2C1)=NO (stereo unspecified),–,·,·,·,·,·,·,·,·
O=C(O/N=C1\CCS(=O)(=O)c2sccc21)c1c(F)cccc1F,–,–,–,–,–,–,·,·,·
CC(=O)Oc1ccc(Cn2c(C)c(C(=O)NC3CC3)sc2=O)cc1,–,·,·,·,·,·,·,·,·
Cc1nc(SCC(=O)NCc2ccccc2)c2c(=O)n(C)c(=O)n(C)c2n1,5.6,–,–,–,–,–,–,–,–
Cc1ccc(Cn2ccc(NC(=O)c3cc(-c4ccccc4)on3)n2)cc1,–,–,–,–,–,–,·,·,·
CC1(C)CN(Cc2ccccc2)C(=O)[C@H]1CC(=O)Nc1ccc(Br)cc1,–,·,·,·,·,·,·,·,·
O=C(NCc1ccc(Cl)cc1)c1cc2ccccc2oc1=O,–,–,–,–,–,–,·,·,·
O=C(C1=C[C@@H](c2ccc3c(c2)OCO3)C[C@@H](OCCCCO)O1)N1CCN(Cc2ccc3c(c2)OCO3)CC1,17.6,–,–,–,–,–,55.5,–,24.9
COc1ccc(/C=N/n2cnnc2)cc1Cn1nc(C)c([N+](=O)[O-])c1C,–,–,–,–,–,–,·,·,·
COCOCCn1cc(CN2CCS(=O)(=O)N(Cc3ccc(-c4ccccc4)cc3)C(C(C)C)C2=O)nn1 (stereo unspecified),–,·,·,·,·,·,·,·,·
COc1ccc(NC(=O)c2cc(-c3sc(NC(=O)c4ccccc4)nc3C)n(-c3ccc(Br)cc3)n2)cc1,–,·,·,·,·,·,·,·,·
Cc1ccc(/C=N\NC(=O)c2ccc(Cn3cc(Br)c([N+](=O)[O-])n3)o2)o1,–,–,–,–,–,–,·,·,·
COc1ccc(-c2coc3c(C(=O)NCC4CC4)cccc23)c(C)c1,–,·,·,·,·,·,·,·,·
COC(=O)[C@@]1(Sc2ccc(C)cc2)CC(=O)N(C(=O)c2ccccc2)[C@@H]1c1ccccc1,–,·,·,·,·,·,·,·,·
O=C(NCc1nc2ccccc2[nH]1)C1=C[C@H](c2ccc(C(F)(F)F)cc2)C[C@H](OCCCCO)O1,30.6,–,·,–,–,–,69.0,–,38.0
Cc1ccc2[nH]c(=O)c(CN(CCN3CCOCC3)C(=O)Nc3ccc(F)cc3)cc2c1,5.9,–,–,–,–,–,9.1,–,–
COC(=O)[C@H](Cc1c[nH]c2ccccc12)NC(=O)NCc1ccc(OC)cc1,6.6,–,–,–,–,–,15,–,–
O=C(Cn1c(/C=C/c2ccccc2)nc2ccccc21)Nc1ccc(F)cc1,32,–,–,–,–,–,55,–,39
COCCN(C(=O)c1ccco1)c1nnc(-c2ccc(OC)c(OC)c2)s1,–,–,–,–,–,·,·,·,·
CCCCCCCCCC1NC(C(=O)O)Cc2c1[nH]c1ccccc21 (stereo unspecified),70,·,·,·,·,·,93,–,74
O=C(CSc1ccc(-c2nc3ccccc3[nH]2)cn1)N1CCN(C(=O)c2ccco2)CC1,7.8,–,–,·,–,–,15,15,–
SMILES,Tb MetRS inh,PvdQ acylase,Dyrk1A ADPGlo,CAL PDZ FP-1,CDK5 p35 inh,CAL PDZ FP-2,Tb MetRS conf,Jurkat cytotox,TbMetRS FP orth
Cc1[nH]c2ccc(Br)cc2c(=O)c1CN1CCCCCC1,60.2,–,–,–,–,–,82.2,–,51.6
COC(=O)C1=C(N)Oc2cc(C)n(CCCn3ccnc3)c(=O)c2C1c1cccc(Cl)c1 (stereo unspecified),19.4,–,–,–,–,–,–,–,–
COC(=O)[C@@]1(C(C)C)N=C(c2cc(OC)c(OC)c(OC)c2)[C@]2(O1)C(=O)Nc1ccccc12,–,·,·,·,·,·,·,·,·
CCOC(=O)C1=C(C)OC(N)=C(C#N)C1c1ccccc1 (stereo unspecified),–,–,–,–,–,–,·,·,·
N#C/C(=C/c1ccc(O)c(O)c1)C(=O)NCc1ccc(Cl)cc1,15,–,–,–,–,–,36,17,–
CCSc1ccccc1C(=O)NCCCn1ccnc1,–,–,–,–,–,–,·,·,·
Oc1c(Cl)cc(Cl)cc1CNc1nc2ccccc2[nH]1,93,–,–,·,–,–,108,–,102
CCN(c1ccc(OC)cc1)S(=O)(=O)N1CCCC(C(=O)NCc2ccc(OC(C)C)cc2)C1 (stereo unspecified),–,·,·,·,·,·,·,·,·
COc1cccc(NC(=O)c2ccc3c(c2)OCO3)c1,–,–,–,–,–,–,·,·,·
CC(=O)c1ccc(N2CCN(C(=O)CCCn3c(=O)[nH]c4ccccc4c3=O)CC2)cc1,23.1,–,·,–,–,–,32.5,–,–
Cc1nn2c(-c3ccccc3)nnc2c2ccccc12,–,–,–,–,–,·,·,·,·
CCN(CC)c1ccc(/C=N/NC(=O)Cc2nnc(NC(=O)Nc3ccccc3)s2)cc1,8.4,–,–,–,–,–,9.2,–,–
O=C(Cc1ccc(Br)cc1)N/N=C/c1ccc(-c2cccc(C(=O)O)c2)o1,6.9,–,–,–,–,–,16.1,–,–
c1ccc2c(c1)[nH]c1nc(SCCN3CCOCC3)nnc12,–,–,–,–,–,–,·,·,·
Brc1ccc2[nH]c3nc(SCCN4CCOCC4)nnc3c2c1,16.3,–,–,–,–,–,33.4,15.2!,23.3!
CC(C)N1CC2(CC(c3ccccc3C(F)(F)F)=NO2)CN1C(=O)c1ccco1 (stereo unspecified),–,·,·,·,·,·,·,·,·
COC(=O)CCC(=O)N1CCOCCOCCN(C(=O)CCC(=O)OC)CCOCCOCC1,–,–,–,–,–,–,·,·,·
CCCCn1c(O)c(N=Nc2ccccn2)c2ccccc21,–,–,–,–,–,–,·,·,·
